Laboratory results published in ChEMBL document CHEMBL4818983, “Structure-activity relationship and hypoglycemic activity of tricyclic matrines with advantage of treating diabetic nephropathy” (Eur J Med Chem, 2020).
Calls of active or inactive are those of the source. The calls are words filed in the database; no cut-off is given here.

Experiments:
Mus musculus [1] = test: Anti-diabetic activity in high fat diet-fed KK-Ay mouse model of obesity and diabetes assessed as reduction in urine glucose level at 50 to 100 mg/kg, po measured after 24 hrs; conditions: dose 50-100 mg/kg
Mus musculus [2] = test: Antidiabetic activity in KK-Ay mouse assessed as effect on HOMA-IR level at 50 mg/kg, […] by ELISA (reference value: 137 +/- 18.4); format: functional
Mus musculus [3] = test: Antidiabetic activity in KK-Ay mouse assessed as effect on AGE level at 50 mg/kg, po for 24 hrs by ELISA (Rvb 2.85 +/- 0.92 ug/ml); format: functional
Mus musculus [4] = test: Antidiabetic activity in KK-Ay mouse assessed as effect on AGE level at 100 mg/kg, […] by ELISA (Rvb 2.85 +/- 0.92 ug/ml); format: functional
[5] = Acute toxicity in po dosed Kunming mouse administered as single dose measured for 7 days; format: organism-based; conditions: in vivo, time 7 day
Outline: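 Kunming mice each received one oral dose at 250, 500, 750 or 1000 mg·kg^-1 and were closely monitored for 7 days. The median lethal dose (LD50) was estimated from this single-dose experiment.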

Mus musculus [6] = test: Antidiabetic activity in KK-Ay mouse assessed as reduction in fasting blood glucose level at 100 mg/kg, po for 50 days by glucose oxidase method (reference value: 13.3 +/- 2.85 mM); format: functional; conditions: time 50 day
Outline: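 Lipogenic-diet KK-Ay mice given 50 or 100 mg/kg compound or 5 mg/kg rosiglitazone orally for 50 days, C57BL/6J as normal controls. Fasting blood glucose, glycosylated haemoglobin, AGE, insulin, HOMA-IR, cholesterol, LDL-c, TG, serum creatinine and BUN determined. Mean ± SD, 8-9 mice per group.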

Mus musculus [7] = test: Anti-diabetic activity in high fat diet-fed KK-Ay mouse model of obesity and diabetes assessed as improved pathological changes in kidney at 50 to 100 mg/kg, po by hematoxylin and eosin staining based histopathological analysis; format: functional, organism-based; conditions: dose 50-100 mg/kg
Outline: (§1)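 Mice sacrificed at study end, with KK-Ay given 50 or 100 mg/kg compound or 5 mg/kg rosiglitazone orally and C57BL/6J as normal controls. Kidney and pancreas sections H&E stained, imaged at 200×, pathological changes scored. Mean ± SD of 8-9 mice per group.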

Mus musculus [8] = test: Antidiabetic activity in KK-Ay mouse assessed as effect on BUN level at 100 mg/kg, po for 24 hrs by ELISA (reference value: 12.8 +/- 2.97 mM); format: functional
[9] = Effect on high fat diet-fed po dosed C57BL/6J mouse model of obesity and diabetes assessed as water intake; format: organism-based; conditions: in vivo
L6 [10] = test: Increase in glucose consumption in rat L6 cells at 10 to 40 uM measured after 24 hrs; format: functional, cell-based; conditions: dose 10-40 µM
Outline: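 L6 myotubes treated with DMSO, compound or RGZ (20 μM) at the indicated concentrations for 24 h. Culture supernatants assayed for glucose consumption and lactate release; lysed cells assayed for ATP, normalized to protein. Mean ± SD of 3 independent experiments vs DMSO.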

[11] = Effect on high fat diet-fed KK-Ay mouse model of obesity and diabetes assessed as food intake at 50 mg/kg, po (reference value: 5.67 +/- 0.55 g/day); format: ADME, organism-based; conditions: in vivo
Outline: (§2)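 KK-Ay mice on lipogenic diet, with C57BL/6J mice as normal controls, dosed orally at 50 or 100 mg/kg (test) or 5 mg/kg (RGZ). Food intake (g/day), water intake (mL/day) and body weight recorded before and after treatment; body weight gain calculated. Mean±SD, 8-9 mice per group.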

Mus musculus [12] = test: Antidiabetic activity in KK-Ay mouse assessed as effect on LDL level at 50 mg/kg, po for 24 hrs by ELISA (reference value: 1.11 +/- 0.24 mM); format: functional
HepG2 [13] = test: Induction of glycolysis in human HepG2 cells assessed as reduction in cellular ATP production at 10 to 40 uM measured after 24 hrs; format: functional, cell-based; conditions: dose 10-40 µM
Outline: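 HepG2 cells treated 24 h at the indicated concentrations; RGZ as reference. Supernatants used for glucose consumption and lactate release; lysed cells used for ATP, normalized to protein content. Mean ± SD of 3 or 4 separate experiments; compared with DMSO.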

Mus musculus [14] = test: Anti-diabetic activity in high fat diet-fed KK-Ay mouse model of obesity and diabetes assessed as reduction in microalbumin level in urine at 50 to 100 mg/kg, po measured after 24 hrs; format: functional, organism-based; conditions: dose 50-100 mg/kg
Outline: (§3)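 Before study end, 24-h urine collected from C57BL/6J controls and KK-Ay mice (untreated, oral 50 or 100 mg/kg compound, or 5 mg/kg rosiglitazone). Volume, glucose, total protein and microalbumin measured by kits. Mean ± SD, 8-9 mice per group, vs C57BL/6J or untreated KK-Ay.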

[15] = Effect on high fat diet-fed KK-Ay mouse model of obesity and diabetes assessed as water intake at 50 mg/kg, po (reference value: 21.2 +/- 4.17 ml/day); format: ADME, organism-based; conditions: in vivo
Outline: as §2

Mus musculus [16] = test: Anti-diabetic activity in high fat diet-fed KK-Ay mouse model of obesity and diabetes assessed as reduction in total protein level in urine at 50 to 100 mg/kg, po measured after 24 hrs; format: functional, organism-based; conditions: dose 50-100 mg/kg
Outline: as §3

Mus musculus [17] = organism: Mus musculus; test: Anti-diabetic activity in high fat diet-fed C57BL/6J mouse model of obesity and diabetes assessed as decrease in microalbumin level in urine measured after 24 hrs; format: functional, organism-based
Outline: as §3

[18] = Effect on high fat diet-fed po dosed C57BL/6J mouse model of obesity and diabetes assessed as total body weight gain; format: organism-based; conditions: in vivo
Mus musculus [19] = test: Antidiabetic activity in KK-Ay mouse assessed as effect on insulin level at 50 mg/kg, […] by ELISA (reference value: 226 +/- 15.5 mU/l); format: functional
Mus musculus [20] = test: Anti-diabetic activity in high fat diet-fed KK-Ay mouse model of obesity and diabetes assessed as improved pathological changes in pancreas at 50 to 100 mg/kg, po by hematoxylin and eosin staining based histopathological analysis; format: functional, organism-based; conditions: dose 50-100 mg/kg
Outline: as §1

HepG2 [21] = test: Increase in glucose consumption in human HepG2 cells assessed as Gx/GDMSO ratio at 25 uM by glucose oxidase assay; format: functional
Outline: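 HepG2 glucose consumption screen. Test compounds at 25 μM, metformin at 5 mM. Activity expressed as ratio of glucose consumption to DMSO-treated cells (Gx/G_DMSO).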

L6 [22] = test: Induction of glycolysis in rat L6 cells assessed as increase in lactate release at 10 to 40 uM measured after 24 hrs; conditions: dose 10-40 µM
Mus musculus [23] = test: Antidiabetic activity in KK-Ay mouse assessed as effect on Triglycerides level at 50 mg/kg, […] by ELISA (reference value: 4.01 +/- 1.83 mM); format: functional
[24] = Effect on high fat diet-fed C57BL/6J mouse model of obesity and diabetes assessed as food intake; conditions: in vivo
[25] = Effect on high fat diet-fed KK-Ay mouse model of obesity and diabetes assessed as food intake at 100 mg/kg, po (reference value: 5.67 +/- 0.55 g/day); format: ADME, organism-based; conditions: in vivo
Outline: as §2

Mus musculus [26] = test: Antidiabetic activity in KK-Ay mouse assessed as effect on insulin level at 100 mg/kg, […] by ELISA (reference value: 226 +/- 15.5 mU/l); format: functional

## CCCC[C@@H]1[C@H]2CCCN3CCC[C@@H](CN1S(=O)(=O)c1ccc(C(F)(F)F)cc1)[C@@H]23
Mus musculus [1]
  Activity: Active
Mus musculus [2]
  Activity: 74.3
Mus musculus [3]
  Activity: 1.59 µg/mL
Mus musculus [4]
  Activity: 1.13 µg/mL
[5]
  LD50 at 168 h: 1000 mg/kg
Mus musculus [6]
  Activity: 8.18 mM
Mus musculus [7]
  Activity: Active
Mus musculus [8]
  Activity: 12.4 mM
[9]
  Activity: 4.38 mL/day
L6 [10]
  Activity: Dose-Dependent Effect
[11]
  Activity: 5.2 g/day
Mus musculus [12]
  Activity: 1.06 mM
HepG2 [13]
  Activity: Dose-Dependent Effect
Mus musculus [14]
  Activity: Active
[15]
  Activity: 13.8 mL/day
Mus musculus [16]
  Activity: Active
Mus musculus [17]
  Activity: inactive
[18]
  Activity: 3.42 g
Mus musculus [19]
  Activity: 177 mU/L
Mus musculus [20]
  Activity: Active
HepG2 [21]
  Ratio: 1.49
L6 [22]
  Activity: Dose-Dependent Effect
Mus musculus [23]
  Activity: 2.89 mM
[24]
  Activity: 4.29 g/day
[25]
  Activity: 5.28 g/day
Mus musculus [26]
  Activity: 128 mU/L
